ChEMBL document CHEMBL1140903, “Reactions of functionalized sulfonamides: application to lowering the lipophilicity of cytosolic phospholipase A2alpha inhibitors” (J Med Chem, 2009)
Active and inactive are the calls of the source. No cut-off for these calls is given here.

Columns and labels:
Blood [1] = test: Inhibition of A23187-induced TBX2 release in Sprague-Dawley rat whole blood; type: functional, tissue-based
Procedure, shortened: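 Rat whole blood is stimulated with calcium ionophore A23187, and thromboxane B2 is the read-out (cPLA2α- and COX-1-dependent). IC50 is taken from at least two runs, each run the mean of triplicate assays.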

[2] = target: T1, Cytosolic phospholipase A2 (Homo sapiens, UniProt P47712); test: Inhibition of human cytosolic PLA2alpha by GLU micelle assay
T1 sequence (P47712 whole entry): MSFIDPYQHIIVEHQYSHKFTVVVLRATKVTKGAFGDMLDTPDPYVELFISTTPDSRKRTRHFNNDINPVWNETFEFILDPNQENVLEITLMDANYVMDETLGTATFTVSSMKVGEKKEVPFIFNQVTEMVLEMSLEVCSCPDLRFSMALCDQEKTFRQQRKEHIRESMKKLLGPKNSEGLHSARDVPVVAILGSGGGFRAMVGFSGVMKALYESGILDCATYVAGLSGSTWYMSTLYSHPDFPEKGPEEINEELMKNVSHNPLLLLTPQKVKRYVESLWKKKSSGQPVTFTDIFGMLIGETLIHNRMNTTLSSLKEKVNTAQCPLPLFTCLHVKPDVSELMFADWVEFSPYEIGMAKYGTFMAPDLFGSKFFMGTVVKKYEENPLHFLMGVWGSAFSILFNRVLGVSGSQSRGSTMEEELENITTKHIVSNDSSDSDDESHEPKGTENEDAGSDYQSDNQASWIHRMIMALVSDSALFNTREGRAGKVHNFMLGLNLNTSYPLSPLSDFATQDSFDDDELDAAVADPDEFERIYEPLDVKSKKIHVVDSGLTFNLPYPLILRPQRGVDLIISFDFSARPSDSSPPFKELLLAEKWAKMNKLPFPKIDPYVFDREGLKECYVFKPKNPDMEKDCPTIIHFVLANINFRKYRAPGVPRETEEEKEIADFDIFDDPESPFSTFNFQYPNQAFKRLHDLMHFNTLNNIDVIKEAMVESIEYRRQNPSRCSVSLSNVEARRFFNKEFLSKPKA
Procedure, shortened: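 Purified human cPLA2α with the substrate 7-hydroxycoumarinyl-γ-linolenate (GLU), presented in micelles containing a high concentration of detergent and lipid. IC50 is taken from at least two runs, each run the mean of duplicate assays.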

Rattus norvegicus [3] = test: Plasma concentration in carrageenan-induced paw edema Sprague-Dawley rat model at 15 mg/kg, iv; details: in vivo
Rattus norvegicus [4] = test: Antiinflammatory activity against carrageenan-induced paw edema in Sprague-Dawley rat at 15 mg/kg, iv; type: functional
Procedure, shortened: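 Rat carrageenan paw edema after iv dosing in 50/50 PEG/DMSO, with paw swelling assessed 3 h after dosing. Groups of 10 animals; naproxen was used to define maximal % inhibition.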

MC9 [5] = test: cells; details: Mus musculus, MC9, read-out: INH
Rattus norvegicus [6] = test: Antiinflammatory activity against carrageenan-induced paw edema in Sprague-Dawley rat at 10 mg/kg, iv; details: read-out: INH
MC9 [7] = test: Inhibition of IgE-specific antigen-induced PGF2alpha release in rat MC9 cells at 0.20 uM; details: Mus musculus, MC9, read-out: INH
MC9 [8] = test: Inhibition of arachidonic acid-induced PGF2-alpha release in mouse MC9 cells at 1.0 uM
MC9 [9] = test: Inhibition of IgE-specific antigen-induced PGF2-alpha release in mouse MC9 cells at 1.0 uM
MC9 [10] = test: Inhibition of IgE-specific antigen-induced LBT4 release in mouse MC9 cells at 1.0 uM
Blood [11] = test: Inhibition of A23187-induced TBX2 release in human whole blood at 10 uM; type: functional
MC9 [12] = test: Inhibition of arachidonic acid-induced PGF2alpha release in mouse MC9 cells at 0.30 uM
MC9 [13] = test: Inhibition of IgE-specific antigen-induced PGF2-alpha release in rat MC9 cells at 0.0005 uM; type: functional; details: Mus musculus
MC9 [14] = test: Inhibition of IgE-specific antigen-induced PGF2-alpha release in mouse MC9 cells at 0.40 uM
MC9 [15] = test: Inhibition of arachidonic acid-induced PGF2-alpha release in rat MC9 cells at 0.0005 uM; type: functional; details: Mus musculus
MC9 [16] = test: Inhibition of IgE-specific antigen-induced PGF2alpha release in mouse MC9 cells at […]
MC9 [17] = test: Inhibition of IgE-specific antigen-induced LBT4 release in mouse MC9 cells at 0.333 uM
Blood [18] = test: Inhibition of A23187-induced TBX2 release in human whole blood; type: functional, tissue-based
Procedure, shortened: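 Human whole blood is stimulated with calcium ionophore A23187 at a higher concentration than in the rat whole blood assay. Thromboxane production is the read-out.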

MC9 [19] = test: Inhibition of arachidonic acid-induced PGF2-alpha release in mouse MC9 cells
MC9 [20] = test: Inhibition of IgE-specific antigen-induced PGF2-alpha release in mouse MC9 cells
MC9 [21] = test: Inhibition of IgE-specific antigen-induced LBT4 release in mouse MC9 cells at […]
MC9 [22] = test: as above; remark: listed apart in the source

O=C(O)c1ccc(CCCc2c(CCNS(=O)(=O)Cc3ccc(Cl)c(Cl)c3)n(C(c3ccccc3)c3ccccc3)c3ccc(Cl)cc23)cc1 [EFIPLADIB]
IC50 (Blood [1]): 70 nM | IC50 [2]: 40 nM | concentration (Rattus norvegicus [3]): 5.3 µM | inhibition in vivo at 15 mg/kg (Rattus norvegicus [4]): 51%

COc1ccc2cc([C@H](C)C(=O)O)ccc2c1 [NAPROXEN]
inhibition at […] (MC9 [5]): 50% | inhibition in vivo at 10 mg/kg (Rattus norvegicus [6]): 50% | inhibition at 0.2 µM (MC9 [7]): 50%

O=C(O)c1ccc(OCCc2c(CCNS(=O)(=O)CCn3cnnn3)n(C(c3ccccc3)c3ccccc3)c3ccc(Cl)cc23)cc1
IC50 (Blood [1]): 5600 nM | inhibition at 1 µM (MC9 [8]): -5% | IC50 [2]: 470 nM | inhibition at 1 µM (MC9 [9]): 19% | inhibition at 1 µM (MC9 [10]): 59% | inhibition at 10 µM (Blood [11]): < 25%

Cc1ccc(-c2cc(C(F)(F)F)nn2-c2ccc(S(N)(=O)=O)cc2)cc1 [CELECOXIB]
inhibition at 0.3 µM (MC9 [12]): 50% | inhibition at 0.0005 µM (MC9 [13]): 79% | inhibition at 0.4 µM (MC9 [14]): 50% | inhibition at 0.0005 µM (MC9 [15]): 79%

O=C(O)c1ccc(OCCc2c(CCNS(=O)(=O)CCn3ncnn3)n(C(c3ccccc3)c3ccccc3)c3ccc(Cl)cc23)cc1
IC50 (Blood [1]): 450 nM | inhibition at 1 µM (MC9 [8]): 4% | IC50 [2]: 380 nM | inhibition at 0.33 µM at […] (MC9 [16]): 71% | inhibition at 0.333 µM (MC9 [17]): 80% | IC50 (Blood [18]): 2000 nM

CC(c1cc2ccccc2s1)N(O)C(N)=O (stereo unspecified) [ZILEUTON]
Activity (MC9 [19]): inactive | Activity (MC9 [20]): inactive | inhibition at 0.55 µM at […] (MC9 [21]): 50%

NC(=O)C1CCCN1CCS(=O)(=O)NCCc1c(CCOc2ccc(C(=O)O)cc2)c2cc(Cl)ccc2n1C(c1ccccc1)c1ccccc1 (single isomer, unassigned)
IC50 (Blood [1]): 3200 nM | inhibition at 1 µM (MC9 [8]): 8% | IC50 [2]: 350 nM | inhibition at 0.33 µM at […] (MC9 [16]): 41% | inhibition at 0.33 µM at […] (MC9 [22]): 41%
